Measurements from ChEMBL document CHEMBL1165943, “Design and synthesis of new anticancer pyrimidines with multiple-kinase inhibitory effect” (Bioorg Med Chem, 2010).

How the values were obtained:
Assay type in all cases: functional
[1] = tested on: Malme-3M; assay: Cytotoxicity against human MALME-3M cells assessed as cell growth at 10 uM; details: Homo sapiens, Malme-3M; read-out: Activity
How it was run: (§1)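 Single-dose screen at 10 μM across the 60-cell-line panel. Cells grown in RPMI 1640 with 5% FBS and 2 mM L-glutamine, seeded at 5,000–40,000 cells/well according to doubling time, and treated 24 h later. Exposure lasted 48 h at 37 °C, 5% CO₂. Adherent cells were fixed with cold TCA, suspension cells were fixed settled, and both were stained with SRB and read at 515 nm. Growth % was recorded, with inhibition % = 100 − growth %.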

[2] = tested on: SNB-75; assay: Cytotoxicity against human SNB75 cells assessed as cell growth at 10 uM; details: Homo sapiens, SNB-75; read-out: Activity; how it was run: as §1
[3] = tested on: NCI-H226; assay: Cytotoxicity against human NCI-H226 cells assessed as cell growth at 10 uM; details: Homo sapiens, NCI-H226; read-out: Activity; how it was run: as §1
[4] = tested on: NCI-H322M; assay: Cytotoxicity against human NCI-H322M cells assessed as cell growth at 10 uM; details: Homo sapiens, NCI-H322M; read-out: Activity; how it was run: as §1
[5] = tested on: NCI-H460; assay: Cytotoxicity against human NCI-H460 cells assessed as cell growth at 10 uM; details: Homo sapiens, NCI-H460; read-out: Activity; how it was run: as §1
[6] = tested on: NCI/ADR-RES; assay: Cytotoxicity against human NCI/ADR-RES cells assessed as cell growth at 10 uM; details: Homo sapiens, NCI/ADR-RES; read-out: Activity; how it was run: as §1
[7] = tested on: HCT-15; assay: Cytotoxicity against human HCT15 cells assessed as cell growth at 10 uM; details: Homo sapiens, HCT-15; read-out: Activity
How it was run: (§2)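 Single-concentration screen at 10 μM across the 60-cell-line panel (nine tissue types); growth percentage recorded per cell line, with inhibition taken as 100 minus growth percentage.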

[8] = tested on: SF-268; assay: Cytotoxicity against human SF268 cells assessed as cell growth at 10 uM; details: Homo sapiens, SF-268; read-out: Activity; how it was run: as §1
[9] = tested on: HT-29; assay: Cytotoxicity against human HT-29 cells assessed as cell growth at 10 uM; details: Homo sapiens, HT-29; read-out: Activity; how it was run: as §2
[10] = tested on: SK-MEL-2; assay: Cytotoxicity against human SK-MEL-2 cells assessed as cell growth at 10 uM; details: Homo sapiens, SK-MEL-2; read-out: Activity; how it was run: as §1
[11] = tested on: U-251; assay: Cytotoxicity against human U251 cells assessed as cell growth at 10 uM; details: Homo sapiens, U-251; read-out: Activity; how it was run: as §1
[12] = tested on: DU-145; assay: Cytotoxicity against human DU145 cells assessed as cell growth at 10 uM; details: Homo sapiens, DU-145; read-out: Activity; how it was run: as §2
[13] = tested on: HCT-116; assay: Cytotoxicity against human HCT116 cells assessed as cell growth at 10 uM; details: Homo sapiens, HCT-116; read-out: Activity; how it was run: as §2
[14] = tested on: OVCAR-4; assay: Cytotoxicity against human OVCAR4 cells assessed as cell growth at 10 uM; details: Homo sapiens, OVCAR-4; read-out: Activity; how it was run: as §1
[15] = tested on: OVCAR-3; assay: Cytotoxicity against human OVCAR-3 cells assessed as cell growth at 10 uM; details: Homo sapiens, OVCAR-3; read-out: Activity; how it was run: as §1
[16] = tested on: SR; assay: Cytotoxicity against human SR cells assessed as cell growth at 10 uM; details: Homo sapiens, SR; read-out: Activity; how it was run: as §1
[17] = tested on: TK-10; assay: Cytotoxicity against human TK10 cells assessed as cell growth at 10 uM; details: Homo sapiens, TK-10; read-out: Activity; how it was run: as §1
[18] = tested on: MCF7; assay: Cytotoxicity against human MCF7 cells assessed as cell growth at 10 uM; details: Homo sapiens, MCF7; read-out: Activity; how it was run: as §1
[19] = tested on: SF-295; assay: Cytotoxicity against human SF295 cells assessed as cell growth at 10 uM; details: Homo sapiens, SF-295; read-out: Activity; how it was run: as §1
[20] = tested on: OVCAR-8; assay: Cytotoxicity against human OVCAR8 cells assessed as cell growth at 10 uM; details: Homo sapiens, OVCAR-8; read-out: Activity; how it was run: as §1
[21] = tested on: PC-3; assay: Cytotoxicity against human PC3 cells assessed as cell growth at 10 uM; details: Homo sapiens, PC-3; read-out: Activity; how it was run: as §1
[22] = tested on: 786-0; assay: Cytotoxicity against human 786-0 cells assessed as cell growth at 10 uM; details: Homo sapiens, 786-0; read-out: Activity; how it was run: as §2
[23] = tested on: IGROV-1; assay: Cytotoxicity against human IGROV1 cells assessed as cell growth at 10 uM; details: Homo sapiens, IGROV-1; read-out: Activity; how it was run: as §1
[24] = tested on: EKVX; assay: Cytotoxicity against human EKVX cells assessed as cell growth at 10 uM; details: Homo sapiens, EKVX; read-out: Activity; how it was run: as §2
[25] = tested on: BT-549; assay: Cytotoxicity against human BT549 cells assessed as cell growth at 10 uM; details: Homo sapiens, BT-549; read-out: Activity; how it was run: as §2
[26] = tested on: OVCAR-5; assay: Cytotoxicity against human OVCAR5 cells assessed as cell growth at 10 uM; details: Homo sapiens, OVCAR-5; read-out: Activity; how it was run: as §1
[27] = tested on: MOLT-4; assay: Cytotoxicity against human MOLT4 cells assessed as cell growth at 10 uM; details: Homo sapiens, MOLT-4; read-out: Activity; how it was run: as §1
[28] = tested on: T47D; assay: Cytotoxicity against human T47D cells assessed as cell growth at 10 uM; details: Homo sapiens, T47D; read-out: Activity; how it was run: as §1
[29] = tested on: MDA-MB-468; assay: Cytotoxicity against human MDA-MB-468 cells assessed as cell growth at 10 uM; details: Homo sapiens, MDA-MB-468; read-out: Activity; how it was run: as §1
[30] = tested on: HOP-62; assay: Cytotoxicity against human HOP62 cells assessed as cell growth at 10 uM; details: Homo sapiens, HOP-62; read-out: Activity; how it was run: as §2
[31] = tested on: LOX IMVI; assay: Cytotoxicity against human LOXIMVI cells assessed as cell growth at 10 uM; details: Homo sapiens, LOX IMVI; read-out: Activity; how it was run: as §1
[32] = tested on: HCC 2998; assay: Cytotoxicity against human HCC2998 cells assessed as cell growth at 10 uM; details: Homo sapiens, HCC 2998; read-out: Activity; how it was run: as §2
[33] = tested on: ACHN; assay: Cytotoxicity against human ACHN cells assessed as cell growth at 10 uM; details: Homo sapiens, ACHN; read-out: Activity; how it was run: as §2
[34] = tested on: NCI-H522; assay: Cytotoxicity against human NCI-H522 cells assessed as cell growth at 10 uM; details: Homo sapiens, NCI-H522; read-out: Activity; how it was run: as §1
[35] = tested on: SK-MEL-5; assay: Cytotoxicity against human SK-MEL-5 cells assessed as cell growth at 10 uM; details: Homo sapiens, SK-MEL-5; read-out: Activity; how it was run: as §1
[36] = tested on: K562; assay: Cytotoxicity against human K562 cells assessed as cell growth at 10 uM; details: Homo sapiens, K562; read-out: Activity; how it was run: as §1
[37] = tested on: M14; assay: Cytotoxicity against human M14 cells assessed as cell growth at 10 uM; details: Homo sapiens, M14; read-out: Activity; how it was run: as §1
[38] = tested on: UACC-62; assay: Cytotoxicity against human UACC62 cells assessed as cell growth at 10 uM; details: Homo sapiens, UACC-62; read-out: Activity; how it was run: as §1
[39] = tested on: SK-OV-3; assay: Cytotoxicity against human SKOV3 cells assessed as cell growth at 10 uM; details: Homo sapiens, SK-OV-3; read-out: Activity; how it was run: as §1

Structure (SMILES) | growth at 10 µM [1] [%] | growth at 10 µM [2] [%] | growth at 10 µM [3] [%] | growth at 10 µM [4] [%] | growth at 10 µM [5] [%] | growth at 10 µM [6] [%] | growth at 10 µM [7] [%] | growth at 10 µM [8] [%] | growth at 10 µM [9] [%] | growth at 10 µM [10] [%] | growth at 10 µM [11] [%] | growth at 10 µM [12] [%] | growth at 10 µM [13] [%] | growth at 10 µM [14] [%] | growth at 10 µM [15] [%] | growth at 10 µM [16] [%] | growth at 10 µM [17] [%] | growth at 10 µM [18] [%] | growth at 10 µM [19] [%] | growth at 10 µM [20] [%] | other results
CC(=O)c1ccccc1-c1ccc(-c2ccnc(NC(=O)Nc3cc(N4CCOCC4)cc(C(F)(F)F)c3)n2)cn1 | 24.8 | 8.55 | 39.4 | 90.1 | 87.4 | 58.1 | 84.2 | 63.9 | 33.1 | 60.8 | 56.4 | 45.3 | 63 | 27.5 | 123 | 86.2 | 47.8 | 75 | 74.8 | 43 | growth at 10 µM [21]: 71.3%; growth at 10 µM [22]: 47.3%; growth at 10 µM [23]: 70.8%; growth at 10 µM [24]: 88.2%; growth at 10 µM [25]: 51.7%; growth at 10 µM [26]: 102%; growth at 10 µM [27]: 87.1%; growth at 10 µM [28]: 79.8%; growth at 10 µM [29]: 82.1%; growth at 10 µM [30]: 7.86%; growth at 10 µM [31]: 44.7%; growth at 10 µM [32]: 106%; growth at 10 µM [33]: 45.7%; growth at 10 µM [34]: 60.2%; growth at 10 µM [35]: 43.2%; growth at 10 µM [36]: 83.3%; growth at 10 µM [37]: 8.07%; growth at 10 µM [38]: 76%; growth at 10 µM [39]: 71.5%
CC(=O)c1ccc(-c2ccc(-c3ccnc(Nc4cc(C(F)(F)F)cc(C(F)(F)F)c4)n3)cn2)cc1 | 124 | 78.3 | 100 | 103 | 106 | 103 | 110 | 106 | 105 | 104 | 101 | 114 | 92.9 | 94.6 | 119 | 96.5 | 106 | 90.8 | 110 | 96.7 | growth at 10 µM [21]: 89.8%; growth at 10 µM [22]: 105%; growth at 10 µM [23]: 99.7%; growth at 10 µM [24]: 113%; growth at 10 µM [25]: 99.8%; growth at 10 µM [26]: 109%; growth at 10 µM [27]: 91%; growth at 10 µM [28]: 91.6%; growth at 10 µM [29]: 106%; growth at 10 µM [30]: 112%; growth at 10 µM [31]: 97.8%; growth at 10 µM [32]: 104%; growth at 10 µM [33]: 103%; growth at 10 µM [34]: 102%; growth at 10 µM [35]: 101%; growth at 10 µM [36]: 98.5%; growth at 10 µM [37]: 109%; growth at 10 µM [38]: 104%; growth at 10 µM [39]: 93.5%
FC(F)(F)c1cc(Nc2nccc(-c3cccnc3)n2)cc(C(F)(F)F)c1 | 103 | 95.3 | 99.6 | 97.5 | 103 | 94.7 | 92.7 | 99.5 | 92.1 | 98.2 | 98.7 | 106 | 91.1 | 121 | 119 | 87.8 | 106 | 96 | 103 | 102 | growth at 10 µM [21]: 105%; growth at 10 µM [22]: 97.1%; growth at 10 µM [23]: 101%; growth at 10 µM [24]: 102%; growth at 10 µM [25]: 107%; growth at 10 µM [26]: 97%; growth at 10 µM [27]: 95%; growth at 10 µM [28]: 83.9%; growth at 10 µM [29]: 98.4%; growth at 10 µM [30]: 104%; growth at 10 µM [31]: 100%; growth at 10 µM [32]: 118%; growth at 10 µM [33]: 102%; growth at 10 µM [34]: 86.5%; growth at 10 µM [35]: 101%; growth at 10 µM [36]: 89.6%; growth at 10 µM [37]: 116%; growth at 10 µM [38]: 102%; growth at 10 µM [39]: 106%
